According to ChEMBL document CHEMBL3352372, “Design, synthesis and 3D-QSAR studies of new diphenylamine containing 1,2,4-triazoles as potential antitubercular agents” (Eur J Med Chem, 2014):
Values after ≈ are worked out from the molar mass of the structure shown.

Tests used:
Staphylococcus aureus = assay: Antibacterial activity Staphylococcus aureus ATCC-25923 assessed as growth inhibition after 24 hrs by twofold serial dilution technique; format: functional; details: ATCC-25923, 24 h
Summary of the method: (§1)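 Tube twofold serial dilution of compounds dissolved in DMSO, under aseptic conditions. Solvent, growth (negative) and drug (ampicillin) controls were run alongside. Tubes were incubated 24 h at 37 °C. MIC was taken as the lowest concentration giving apparent complete inhibition of growth. Strains were first screened by cup plate method.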

Escherichia coli = assay: Antibacterial activity Escherichia coli ATCC-25922 assessed as growth inhibition after 24 hrs by twofold serial dilution technique; format: functional; details: ATCC-25922, 24 h; summary of the method: as §1
[1] = Cytotoxicity against african green monkey Vero cells after 72 hrs by MTT assay; format: cell-based; details: chlorocebus sabaeus
Summary of the method: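 After media removal and a PBS wash, dilutions were added with DMSO control, then incubated 72 h at 37 °C, 5% CO2. Cells were washed, given MTT for 3 h in the dark, and solubilized in DMSO 1–2 h. CC50 was extrapolated from plotted % inhibition (100 − % viability) against concentration.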

Bacillus spizizenii = assay: Antibacterial activity Bacillus Bacillus subtilis ATCC 6633 assessed as growth inhibition after 24 hrs by twofold serial dilution technique; format: functional; details: ATCC 6633, 24 h; summary of the method: as §1
Pseudomonas aeruginosa = assay: Antibacterial activity Pseudomonas aeruginosa ATCC-27853 assessed as growth inhibition after 24 hrs by twofold serial dilution technique; format: functional; details: ATCC-27853, 24 h; summary of the method: as §1
[2] = test system: Mycobacterium tuberculosis; assay: Antitubercular activity Mycobacterium tuberculosis H37Rv assessed as growth inhibition after 5 days by MABA method; format: functional; details: for MIC: Mycobacterium tuberculosis, H37Rv, 120 h
Summary of the method: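 Log-phase H37Rv was diluted to a final OD550 of 0.05 in Middlebrook 7H9 broth, and compounds in DMSO were added in 96-well plates. After a further 24 h at 37 °C/5% CO2, fluorescence was read (ex 544 nm, em 590 nm). Inhibition was scored against the untreated control, with >90% inhibition counted as active in the initial screen.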

[3] = test system: Mycobacterium tuberculosis; assay: Antitubercular activity Mycobacterium tuberculosis H37Rv assessed as growth inhibition after 30 days by agar microdilution method; format: functional
Summary of the method: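 M. tuberculosis H37Rv (ATCC 27294) grown on L-J medium, harvested in 0.85% saline with 0.05% Tween-80. Compounds, from a DMSO stock, were added as twofold dilutions to Middlebrook 7H10 agar with OADC in tubes. After 30 days of incubation, tubes were compared with untreated H37Rv control tubes. The lowest concentration giving complete inhibition of colonies was reported.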

[4] = Cytotoxicity against human HepG2 cells after 72 hrs by MTT assay; format: cell-based

Structure (SMILES) | MIC (Staphylococcus aureus) [µM] | MIC (Escherichia coli) [µM] | CC50 at 72 h [1] [µM] | MIC (Bacillus spizizenii) [µM] | MIC (Pseudomonas aeruginosa) [µM] | -logMIC [2] | MIC [2] [µM] | MIC [3] [µM] | CC50 at 72 h [4] [µM]
S=c1n(CN2CCOCC2)nc(Cc2ccccc2Nc2c(Cl)cccc2Cl)n1/N=C/c1cccs1 | 6.25 (≈ 3.5 µg/mL) | 6.25 (≈ 3.5 µg/mL) | > 300 | 12.5 (≈ 6.99 µg/mL) | 12.5 (≈ 6.99 µg/mL) | 5.796 | 1.6 (≈ 0.895 µg/mL) | 3.12 (≈ 1.75 µg/mL) | 250
COc1ccc(/C=N/n2c(Cc3ccccc3Nc3c(Cl)cccc3Cl)nn(CN3CCOCC3)c2=S)cc1OC | 12.5 (≈ 7.67 µg/mL) | 6.25 (≈ 3.83 µg/mL) | > 300 | 12.5 (≈ 7.67 µg/mL) | 12.5 (≈ 7.67 µg/mL) | 5.204 | 6.25 (≈ 3.83 µg/mL) | 6.25 (≈ 3.83 µg/mL) | 282
COc1ccc(/C=N/n2c(Cc3ccccc3Nc3c(Cl)cccc3Cl)nn3c(=O)c4ccccc4nc23)cc1 | 100 (≈ 56.9 µg/mL) | 100 (≈ 56.9 µg/mL) | – | 25 (≈ 14.2 µg/mL) | 100 (≈ 56.9 µg/mL) | 4.602 | 25 (≈ 14.2 µg/mL) | – | –
O=C1CSC(c2cccs2)N1n1c(Cc2ccccc2Nc2c(Cl)cccc2Cl)n[nH]c1=S (stereo unspecified) | 12.5 (≈ 6.68 µg/mL) | 12.5 (≈ 6.68 µg/mL) | – | 12.5 (≈ 6.68 µg/mL) | 12.5 (≈ 6.68 µg/mL) | 4.602 | 25 (≈ 13.4 µg/mL) | – | –
O=C1CSC(c2ccco2)N1n1c(Cc2ccccc2Nc2c(Cl)cccc2Cl)n[nH]c1=S (stereo unspecified) | 12.5 (≈ 6.48 µg/mL) | 12.5 (≈ 6.48 µg/mL) | – | 12.5 (≈ 6.48 µg/mL) | 12.5 (≈ 6.48 µg/mL) | 4.602 | 25 (≈ 13 µg/mL) | – | –
COc1ccc(/C=N/n2c(Cc3ccccc3Nc3c(Cl)cccc3Cl)nn(CN3CCCCC3)c2=S)cc1 | 12.5 (≈ 7.27 µg/mL) | 6.25 (≈ 3.63 µg/mL) | – | 12.5 (≈ 7.27 µg/mL) | 12.5 (≈ 7.27 µg/mL) | 4.903 | 12.5 (≈ 7.27 µg/mL) | 12.5 (≈ 7.27 µg/mL) | –
COc1ccc(C2SCC(=O)N2n2c(Cc3ccccc3Nc3c(Cl)cccc3Cl)n[nH]c2=S)cc1OC (stereo unspecified) | 100 (≈ 58.9 µg/mL) | 100 (≈ 58.9 µg/mL) | – | 100 (≈ 58.9 µg/mL) | 100 (≈ 58.9 µg/mL) | 4.301 | 50 (≈ 29.4 µg/mL) | – | –
O=c1c2ccccc2nc2n(/N=C/c3ccncc3)c(Cc3ccccc3Nc3c(Cl)cccc3Cl)nn12 | 100 (≈ 54 µg/mL) | 25 (≈ 13.5 µg/mL) | – | 100 (≈ 54 µg/mL) | 100 (≈ 54 µg/mL) | 4.602 | 25 (≈ 13.5 µg/mL) | – | –
COc1ccc(/C=N/n2c(Cc3ccccc3Nc3c(Cl)cccc3Cl)nn(CN3CCCCC3)c2=S)cc1OC | 12.5 (≈ 7.64 µg/mL) | 25 (≈ 15.3 µg/mL) | – | 25 (≈ 15.3 µg/mL) | 25 (≈ 15.3 µg/mL) | 4.903 | 12.5 (≈ 7.64 µg/mL) | 6.25 (≈ 3.82 µg/mL) | –
NNC(=O)c1ccncc1 [ISONIAZID] | – | – | – | – | – | – | < 0.2 | < 0.2 | –
O=c1c2ccccc2nc2n(/N=C/c3ccco3)c(Cc3ccccc3Nc3c(Cl)cccc3Cl)nn12 | 12.5 (≈ 6.62 µg/mL) | 12.5 (≈ 6.62 µg/mL) | – | 12.5 (≈ 6.62 µg/mL) | 12.5 (≈ 6.62 µg/mL) | 4.602 | 25 (≈ 13.2 µg/mL) | – | –
O=C1CSC(c2ccccc2)N1n1c(Cc2ccccc2Nc2c(Cl)cccc2Cl)n[nH]c1=S (stereo unspecified) | 12.5 (≈ 6.61 µg/mL) | 12.5 (≈ 6.61 µg/mL) | – | 12.5 (≈ 6.61 µg/mL) | 12.5 (≈ 6.61 µg/mL) | 4.301 | 50 (≈ 26.4 µg/mL) | – | –
S=c1n(CN2CCCCC2)nc(Cc2ccccc2Nc2c(Cl)cccc2Cl)n1/N=C/c1ccncc1 | 12.5 (≈ 6.91 µg/mL) | 25 (≈ 13.8 µg/mL) | – | 25 (≈ 13.8 µg/mL) | 25 (≈ 13.8 µg/mL) | 4.903 | 12.5 (≈ 6.91 µg/mL) | 12.5 (≈ 6.91 µg/mL) | –
S=c1n(CN2CCOCC2)nc(Cc2ccccc2Nc2c(Cl)cccc2Cl)n1/N=C/c1ccncc1 | 12.5 (≈ 6.93 µg/mL) | 25 (≈ 13.9 µg/mL) | – | 12.5 (≈ 6.93 µg/mL) | 25 (≈ 13.9 µg/mL) | 4.903 | 12.5 (≈ 6.93 µg/mL) | 12.5 (≈ 6.93 µg/mL) | –
CC1(C)S[C@@H]2[C@H](NC(=O)[C@H](N)c3ccccc3)C(=O)N2[C@H]1C(=O)O [AMPICILLIN] | 6.25 (≈ 2.18 µg/mL) | < 6.25 | – | 6.25 (≈ 2.18 µg/mL) | < 6.25 | – | – | – | –
O=C1CSC(c2ccncc2)N1n1c(Cc2ccccc2Nc2c(Cl)cccc2Cl)n[nH]c1=S (stereo unspecified) | 25 (≈ 13.2 µg/mL) | 50 (≈ 26.5 µg/mL) | – | 12.5 (≈ 6.62 µg/mL) | 50 (≈ 26.5 µg/mL) | 4.903 | 12.5 (≈ 6.62 µg/mL) | 6.25 (≈ 3.31 µg/mL) | –
S=c1n(CN2CCCCC2)nc(Cc2ccccc2Nc2c(Cl)cccc2Cl)n1/N=C/c1ccccc1 | 12.5 (≈ 6.89 µg/mL) | 12.5 (≈ 6.89 µg/mL) | > 300 | 25 (≈ 13.8 µg/mL) | 25 (≈ 13.8 µg/mL) | 5.204 | 6.25 (≈ 3.45 µg/mL) | 6.25 (≈ 3.45 µg/mL) | > 300
COc1ccc(/C=N/n2c(Cc3ccccc3Nc3c(Cl)cccc3Cl)nn(CN3CCOCC3)c2=S)cc1 | 6.25 (≈ 3.65 µg/mL) | 6.25 (≈ 3.65 µg/mL) | > 300 | 12.5 (≈ 7.29 µg/mL) | 12.5 (≈ 7.29 µg/mL) | 5.204 | 6.25 (≈ 3.65 µg/mL) | 6.25 (≈ 3.65 µg/mL) | > 300
S=c1n(CN2CCCCC2)nc(Cc2ccccc2Nc2c(Cl)cccc2Cl)n1/N=C/c1ccco1 | 25 (≈ 13.5 µg/mL) | 12.5 (≈ 6.77 µg/mL) | > 300 | 25 (≈ 13.5 µg/mL) | 25 (≈ 13.5 µg/mL) | 5.204 | 6.25 (≈ 3.38 µg/mL) | 6.25 (≈ 3.38 µg/mL) | 262
O=c1c2ccccc2nc2n(/N=C/c3cccs3)c(Cc3ccccc3Nc3c(Cl)cccc3Cl)nn12 | 12.5 (≈ 6.82 µg/mL) | 12.5 (≈ 6.82 µg/mL) | – | 12.5 (≈ 6.82 µg/mL) | 12.5 (≈ 6.82 µg/mL) | 4.903 | 12.5 (≈ 6.82 µg/mL) | 12.5 (≈ 6.82 µg/mL) | –
O=c1c2ccccc2nc2n(/N=C/c3ccccc3)c(Cc3ccccc3Nc3c(Cl)cccc3Cl)nn12 | 12.5 (≈ 6.74 µg/mL) | 12.5 (≈ 6.74 µg/mL) | – | 12.5 (≈ 6.74 µg/mL) | 12.5 (≈ 6.74 µg/mL) | 4.903 | 12.5 (≈ 6.74 µg/mL) | 12.5 (≈ 6.74 µg/mL) | –
COc1ccc(/C=N/n2c(Cc3ccccc3Nc3c(Cl)cccc3Cl)nn3c(=O)c4ccccc4nc23)cc1OC | 12.5 (≈ 7.49 µg/mL) | 25 (≈ 15 µg/mL) | – | 25 (≈ 15 µg/mL) | 50 (≈ 30 µg/mL) | 4.602 | 25 (≈ 15 µg/mL) | – | –
S=c1n(CN2CCCCC2)nc(Cc2ccccc2Nc2c(Cl)cccc2Cl)n1/N=C/c1cccs1 | 12.5 (≈ 6.97 µg/mL) | 12.5 (≈ 6.97 µg/mL) | – | 12.5 (≈ 6.97 µg/mL) | 12.5 (≈ 6.97 µg/mL) | 4.903 | 12.5 (≈ 6.97 µg/mL) | 12.5 (≈ 6.97 µg/mL) | –
COc1ccc(C2SCC(=O)N2n2c(Cc3ccccc3Nc3c(Cl)cccc3Cl)n[nH]c2=S)cc1 (stereo unspecified) | 12.5 (≈ 6.98 µg/mL) | 100 (≈ 55.9 µg/mL) | – | 100 (≈ 55.9 µg/mL) | 100 (≈ 55.9 µg/mL) | 4.301 | 50 (≈ 27.9 µg/mL) | – | –
